# Test results: ChEMBL document CHEMBL2331355, “Synthesis, structure activity relationship and mode of action of 3-substitutedphenyl-1-(2,2,8,8-tetramethyl-3,4,9,10-tetrahydro-2H,8H-pyrano[2,3-f]chromen-6-yl)-propenones as novel anticancer agents in human leukaemia HL-60 cells” (Eur J Med Chem, 2013)
# What was measured:
# Type in all cases: functional
# [1] = test system: Caco-2; test: Growth inhibition of human Caco2 cells at 50 uM after 48 hrs by MTT assay; settings: Caco-2, 48 h, read-out: GI
# How it was run: (§1)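 Single-concentration MTT screen at 50 µM over 48 h in 96-well plates. Compounds giving >50% inhibition were rescreened at 30 µM. OD read at 570 nm, reference 620 nm. Result expressed as % growth inhibition versus untreated control. Mitomycin C, adriamycin or 5-fluorouracil used as positive controls. Mean ± SD of three independent experiments.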
# [2] = test system: MDA-MB-435; test: Growth inhibition of human MDA-MB-435 cells at 50 uM after 48 hrs by MTT assay; settings: MDA-MB-435, 48 h, read-out: GI; how it was run: as §1
# [3] = test system: MCF7; test: Growth inhibition of human MCF7 cells at 50 uM after 48 hrs by MTT assay; settings: MCF7, 48 h, read-out: GI; how it was run: as §1
# [4] = test system: ASPC1; test: Growth inhibition of human AsPC1 cells at 50 uM after 48 hrs by MTT assay; settings: ASPC1, 48 h, read-out: GI; how it was run: as §1
# [5] = test system: MIA PaCa-2; test: Growth inhibition of human MIAPaCa2 cells at 50 uM after 48 hrs by MTT assay; settings: MIA PaCa-2, 48 h, read-out: GI; how it was run: as §1
# [6] = test system: HL-60; test: Growth inhibition of human HL60 cells at 50 uM after 48 hrs by MTT assay; settings: HL-60, 48 h, read-out: GI; how it was run: as §1
# [7] = test system: PC-3; test: Growth inhibition of human PC3 cells at 50 uM after 48 hrs by MTT assay; settings: PC-3, 48 h, read-out: GI; how it was run: as §1
Compound,inhibition of growth at 50 µM [1] [%],inhibition of growth at 50 µM [2] [%],inhibition of growth at 50 µM [3] [%],inhibition of growth at 50 µM [4] [%],inhibition of growth at 50 µM [5] [%],inhibition of growth at 50 µM [6] [%],inhibition of growth at 50 µM [7] [%]
CC(=O)c1cc2c(c3c1OC(C)(C)CC3)OC(C)(C)CC2,20,2,18,5,25,25,19
Cc1ccc(/C=C/C(=O)c2cc3c(c4c2OC(C)(C)CC4)OC(C)(C)CC3)cc1,11,38,15,2,41,18,48
CC1(C)CCc2cc(C(=O)/C=C/c3ccc(Br)cc3)c3c(c2O1)CCC(C)(C)O3,28,52,16,27,45,25,33
